The record followed here is ChEMBL document CHEMBL1124721, “Antioxidant-based inhibitors of leukotriene biosynthesis. The discovery of 6-[1-[2-(hydroxymethyl)phenyl]-1-propen-3-yl]-2,3-dihydro-5- benzofuranol, a potent topical antiinflammatory agent” (J Med Chem, 1990).

The subject of series [1] is Mus musculus. Briefly: Tested for ability to inhibit the topical inflammatory response in the topical mouse ear(TME) model. The class given is functional. The procedure, abridged: (§1)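 Mice received 25 μL on the inner surface of one ear, with five mice per group. Compound was applied in acetone/pyridine/water 97:2:1 together with 200 μg/mL PMA as irritant. Controls received vehicle alone or vehicle with PMA. Solvent was evaporated at room temperature. After 4 h, 6-mm ear punches were weighed wet to measure edema. ED50 came from four-point titrations.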

The species named for another series is Homo sapiens. Description: Inhibitory activity against production of leukotriene B4 in isolated human polymorphonuclear leukocytes. It counts as functional. The procedure, abridged:
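Leukotriene biosynthesis in human polymorphonuclear leukocytes was started with calcium ionophore A23187, and LTB₄ was quantified by radioimmunoassay. Inhibition curves came from five-point titrations fitted with a four-parameter algorithm to give IC50. Compounds were generally tested at least in duplicate, with the IC50 reported as the mean of all determinations.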

Series [2] is described as follows: Partition coefficient (logP). To be noted: octanol/water. The class given is physicochemical. The essentials:
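Octanol/water log P was estimated by calculation with commercial software, not measured experimentally.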

Series [3] concerns Mus musculus. Briefly: Tested for its ability to inhibit the topical inflammatory response in the topical mouse ear(TME) model. The class given is functional. The procedure, abridged: as §1

The IC50 is the concentration that gives 50% inhibition. Lower therefore signals greater potency in that assay. Broadly, the logP is a log measure of how a compound divides between an organic and an aqueous phase. Compound `OCc1ccccc1NCc1c(O)ccc2c1CCCO2` yielded an ED50 in the series with Mus musculus [1] of 0.6 uM site-1. This compound registered an IC50 in the series listed under Homo sapiens of 17000 nM. This compound also yielded a logP in series [2] of 2.4.
In the series filed under Homo sapiens, `OCc1ccccc1SCc1cc2c(cc1O)CCCO2` had an IC50 of 1400 nM. In series [2], this compound yielded a logP of 3.6.
As to `CC(=O)c1ccc(SCc2cc3c(cc2O)CCCO3)cc1`, it took 440 nM to reach half-maximal inhibition in the series filed under Homo sapiens (IC50). In series [2], this compound displayed a logP of 4.2.
With `O=Cc1ccccc1/C=C/Cc1cc2c(cc1O)CCO2`, the IC50 in the series listed under Homo sapiens came out at 70 nM. This compound also displayed a logP in series [2] of 3.9.
As to `COc1ccc(O)c(C/C=C/c2ccccc2)c1`, the ED50 in the series with Mus musculus [1] is 1.08 uM site-1. In addition, the IC50 in the series filed under Homo sapiens turned out to be 250 nM. This compound also gave a logP in series [2] of 4.4.
The compound `OCc1ccccc1CCCc1cc2c(cc1O)CCO2` displayed a half-maximal inhibitory concentration (IC50) in the series filed under Homo sapiens of 190 nM. In addition, the logP in series [2] was 4.
Turning to `COc1ccc(O)c(CNc2ccc(F)cc2F)c1`, the IC50 in the series listed under Homo sapiens worked out at 1300 nM. This compound came in with a logP in series [2] of 3.5.
For the compound `Oc1cc2c(cc1CNc1ccccc1)OCC2`, inhibition in the series filed under Homo sapiens was half-maximal at 490 nM (IC50). This compound yielded a logP in series [2] of 2.9.
Compound `Oc1cc2ccoc2cc1CNc1ccccc1` gave an ED50 in the series on Mus musculus [1] of 0.97 uM site-1. In the series filed under Homo sapiens, 11000 nM corresponded to half-maximal inhibition (IC50). In series [2], this compound gave a logP of 3.3.
For the compound `CC(=O)c1ccc(/C=C/Cc2cc3c(cc2O)CCO3)cc1`, the ED50 in the series with Mus musculus [1] was found to be 0.54 uM site-1. The compound further gave an IC50 in the series filed under Homo sapiens of 60 nM. The compound further registered a logP in series [2] of 4.
Turning to `COc1ccc(O)c(CSc2ccccc2)c1`, in the series listed under Homo sapiens, the IC50 came to 590 nM. Moreover, the logP in series [2] was 3.9.
For the compound `N#Cc1ccc(NCc2cc3c(cc2O)CCCO3)cc1`, in the series on Mus musculus [1], the ED50 worked out at 1.61 uM site-1. The same compound had an IC50 in the series listed under Homo sapiens of 1600 nM. Besides, in series [2], the logP is 3.6.
In the series on Mus musculus [3], `COc1ccc(O)c(CNc2ccccc2)c1` displayed an ED50 of 0.61 uM site-1. For the same compound, in the series listed under Homo sapiens, the IC50 came out at 4700 nM. Further, the logP in series [2] was determined as 2.8.
The compound `N#Cc1cc(NCc2cc3c(cc2O)CCO3)cs1` registered an IC50 in the series filed under Homo sapiens of 440 nM. The compound also came in with a logP in series [2] of 2.8.
The compound `OCc1ccccc1/C=C/Cc1cc2c(cc1O)CCO2` yielded an ED50 with Mus musculus [1] of 0.74 uM site-1. The compound also yielded an IC50 in the series listed under Homo sapiens of 130 nM. Besides, the logP in series [2] is 3.5.
For the compound `Oc1ccc2c(c1CNc1ccc(F)cc1F)CCCO2`, the IC50 in the series listed under Homo sapiens stood at 1400 nM. The compound further came in with a logP in series [2] of 4.2.
As to `CC(=O)c1ccc(NCc2cc3c(cc2O)CCO3)cc1`, the ED50 in the series on Mus musculus [1] was 0.35 uM site-1. Also, the IC50 in the series listed under Homo sapiens is 1200 nM. The logP in series [2] was found to be 2.9.
Compound `OCc1ccccc1NCc1cc2c(cc1O)CCO2` yielded an IC50 in the series listed under Homo sapiens of 11000 nM. For the same compound, the logP in series [2] amounted to 1.9.
For `Oc1cc2c(cc1CNc1ccc(F)cc1F)OCC2`, half-maximal inhibition in the series listed under Homo sapiens (IC50) required 660 nM. The logP in series [2] stood at 3.6.
With `CCOC(=O)c1ccc(NCc2cc3c(cc2O)CCCO3)cc1`, in the series listed under Homo sapiens, the IC50 came out at 600 nM. The compound also showed a logP in series [2] of 4.6.
For `CC(=O)c1ccc(NCc2cc3c(cc2O)CCCO3)cc1`, in the series on Mus musculus [1], the ED50 was 0.35 uM site-1. Moreover, the midpoint of inhibition in the series listed under Homo sapiens, the IC50, lay at 4100 nM. In series [2], this compound yielded a logP of 3.5.
`Oc1cc2c(cc1CNc1ccc(F)cc1F)OCCC2` displayed an IC50 in the series listed under Homo sapiens of 1300 nM. This compound showed a logP in series [2] of 4.2.
On the same counts, the results for `COc1ccc(O)c(COc2ccccc2)c1` are 1400 nM and 3.3.
`COc1ccc(O)c(CNc2ccc(C#N)s2)c1`: in the series filed under Homo sapiens, the IC50 came out at 2600 nM. In addition, the logP in series [2] was found to be 2.7.
For the compound `COc1ccc(O)c(CCc2ccccc2)c1`, in the series filed under Homo sapiens, the 50% inhibitory concentration (IC50) stood at 120 nM. The same compound had a logP in series [2] of 4.3.
In the series filed under Homo sapiens, `N#Cc1ccc(NCc2cc3c(cc2O)CCO3)s1` registered an IC50 of 990 nM. In addition, in series [2], the logP was found to be 2.8.
In turn, `OCc1ccccc1NCc1cc2c(cc1O)CCCO2` returned an ED50 with Mus musculus [1] of 0.49 uM site-1. The IC50 in the series filed under Homo sapiens was 21000 nM. The lipophilicity (logP) in series [2] was determined as 2.4.
In the case of `CC(=O)c1ccc(NCc2c(O)ccc3c2CCCO3)cc1`, in the series listed under Homo sapiens, the IC50 came to 11000 nM. The compound also came in with a logP in series [2] of 3.5.
`COc1ccc(O)c(CSc2ccccc2CO)c1` yielded an ED50 in the series with Mus musculus [1] of 0.87 uM site-1. The compound also had an IC50 in the series listed under Homo sapiens of 8700 nM. In series [2], this compound displayed a logP of 2.9.
In the series with Mus musculus [1], `OCc1ccccc1NCc1cc2occc2cc1O` displayed an ED50 of 0.44 uM site-1. The compound also registered an IC50 in the series filed under Homo sapiens of 42000 nM. In series [2], this compound had a logP of 2.2.
In the same order, the values of `Oc1cc2c(cc1CNc1ccccc1)OCCC2` are 0.67 uM site-1, 1700 nM and 3.5.
With `COc1ccc2c(c1)c(CC(=O)O)c(C)n2C(=O)c1ccc(Cl)cc1` [INDOMETHACIN], the ED50 in the series on Mus musculus [1] came to 0.64 uM site-1.
